Converted amounts (≈) assume the structure as drawn.
Tests used:
[1] = test system: Staphylococcus aureus; test: In vitro antibacterial activity of compound against Staphylococcus aureus Tour L 165; type: functional
Summary of the method: (§1)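 Twofold microdilution MIC in Iso-Sensitest broth over 128-0.0001 µg/mL. Inoculum was 10^4 cfu/mL, with incubation at 37 °C for 18-24 h.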

[2] = test system: Klebsiella pneumoniae; test: In vitro antibacterial activity of compound against Klebsiella pneumoniae ISM; type: functional
[3] = test system: Pseudomonas aeruginosa; test: In vitro antibacterial activity of compound against Pseudomonas aeruginosa ATCC 10145; type: functional; summary of the method: as §1
[4] = test system: Neisseria gonorrhoeae; test: In vitro antibacterial activity of compound against Neisseria gonorrhoeae ISM 68/126; type: functional
[5] = test system: Streptococcus pyogenes; test: In vitro antibacterial activity of compound against Streptococcus pyogenes C 203 SKF 13400; type: functional
Summary of the method: (§2)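 Streptococcal MICs were run by twofold microdilution in Todd-Hewitt broth over 128-0.0001 µg/mL. Inoculum was 10^4 cfu/mL, with incubation at 37 °C for 18-24 h.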

[6] = test system: Staphylococcus epidermidis; test: In vitro antibacterial activity of compound against Staphylococcus epidermidis ATCC 12228; type: functional; summary of the method: as §1
[7] = test system: Streptococcus pneumoniae; test: In vitro antibacterial activity of compound against Streptococcus pneumoniae UC 41; type: functional; summary of the method: as §2
[8] = test system: Escherichia coli; test: In vitro antibacterial activity of compound against Escherichia coli SKF 12140; type: functional
[9] = test system: Haemophilus influenzae; test: In vitro antibacterial activity of compound against Haemophilus influenzae ATCC 19418; type: functional
[10] = test system: Proteus vulgaris; test: In vitro antibacterial activity of compound against Proteus vulgaris X19H ATCC 881; type: functional
[11] = test system: Mycobacterium tuberculosis; test: In vitro antibacterial activity of compound against Mycobacterium tuberculosis H37Rv ATCC 9660; type: functional
[12] = test system: Enterococcus faecalis; test: In vitro antibacterial activity of compound against Streptococcus faecalis ATCC 7080.; type: functional; summary of the method: as §1
[13] = test system: Mycobacterium avium; test: 50% inhibition of the 20 Mycobacterium (MAC) avium complex clinical isolates; type: functional
Summary of the method: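 Agar-dilution MICs, 2-fold dilutions over 128-0.0001 μg/mL, on Middlebrook 7H10 agar with 2% glycerol and 10% OADC. Organisms from Loevenstein-Jensen slants were grown in 7H9 broth with 0.5% Tween and 10% OADC, adjusted to McFarland no. 1, and spotted with a multipoint inoculator. Plates were sealed and incubated at 22, 30 or 37 °C for 4-20 days depending on strain.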

[14] = test system: Mycobacterium avium; test: 90% inhibition of the 20 Mycobacterium avium complex (MAC) clinical isolates
[15] = test system: Mycobacterium avium; test: Minimum inhibitory concentration of compound against 20 Mycobacterium avium complex (MAC) clinical isolates
[16] = test system: Streptococcus pyogenes; test: Inhibitory concentration of compound against Streptococcus pyogenus septicemia in the mouse, administarted in OS route; type: functional
Summary of the method: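 Male and female CD1 mice (18-22 g) were infected ip with S. pyogenes C203, with the challenge set so untreated mice died within 48 h. Groups of five received a single treatment immediately after infection. ED50 was calculated from the percentage surviving at each dose on day 10.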

[17] = test system: Streptococcus pyogenes; test: Minimum inhibitory concentration of compound against Streptococcus pyogenus septicemia in the mouse; type: functional

SMILES | MIC [1] [µg/mL] | MIC [2] [µg/mL] | MIC [3] [µg/mL] | MIC [4] [µg/mL] | MIC [5] [µg/mL] | MIC [6] [µg/mL] | MIC [7] [µg/mL] | MIC [8] [µg/mL] | MIC [9] [µg/mL] | MIC [10] [µg/mL] | MIC [11] [µg/mL] | MIC [12] [µg/mL] | MIC50 [13] [µg/mL] | MIC90 [14] [µg/mL] | MIC [15] [µg/mL] | ED50 [16] [mg/kg] | MIC [17] [µg/mL]
COc1ccc(N2CCN(c3nc4c(s3)c3c(O)c5c(O)c(C)c6c(c54)C(=O)C(C)(O/C=C/C(OC)C(C)C(OC(C)=O)C(C)C(O)C(C)C(O)C(C)/C=C/C=C(/C)C(=O)N3)O6)CC2)cc1 (centres undefined) | 0.063 (≈ 0.0678 µM) | > 128 | 128 (≈ 138 µM) | 0.125 (≈ 0.135 µM) | 0.125 (≈ 0.135 µM) | 0.063 (≈ 0.0678 µM) | 0.063 (≈ 0.0678 µM) | 8 (≈ 8.61 µM) | 0.125 (≈ 0.135 µM) | 64 (≈ 68.9 µM) | 0.25 (≈ 0.269 µM) | 4 (≈ 4.31 µM) | – | – | – | – | –
CCOC(=O)N1CCN(c2nc3c(s2)c2c(O)c4c(O)c(C)c5c(c43)C(=O)C(C)(O/C=C/C(OC)C(C)C(OC(C)=O)C(C)C(O)C(C)C(O)C(C)/C=C/C=C(/C)C(=O)N2)O5)CC1 (centres undefined) | 0.063 (≈ 0.0704 µM) | 32 (≈ 35.8 µM) | 32 (≈ 35.8 µM) | 0.125 (≈ 0.14 µM) | 0.063 (≈ 0.0704 µM) | 0.063 (≈ 0.0704 µM) | 0.063 (≈ 0.0704 µM) | 16 (≈ 17.9 µM) | 0.125 (≈ 0.14 µM) | 16 (≈ 17.9 µM) | 2 (≈ 2.23 µM) | 4 (≈ 4.47 µM) | – | – | – | – | –
COC1/C=C/OC2(C)Oc3c(C)c(O)c4c(O)c(c5sc(N6CCOCC6)nc5c4c3C2=O)NC(=O)/C(C)=C\C=C\C(C)C(O)C(C)C(O)C(C)C(OC(C)=O)C1C (centres undefined) | 0.002 (≈ 0.00243 µM) | 32 (≈ 38.8 µM) | 16 (≈ 19.4 µM) | 0.125 (≈ 0.152 µM) | 0.032 (≈ 0.0388 µM) | 0.063 (≈ 0.0765 µM) | 0.016 (≈ 0.0194 µM) | 16 (≈ 19.4 µM) | 0.5 (≈ 0.607 µM) | 8 (≈ 9.71 µM) | 2 (≈ 2.43 µM) | 1 (≈ 1.21 µM) | 32 (≈ 38.8 µM) | 128 (≈ 155 µM) | > 16 | – | –
CCNc1nc2c(s1)c1c(O)c3c(O)c(C)c4c(c32)C(=O)C(C)(O/C=C/C(OC)C(C)C(OC(C)=O)C(C)C(O)C(C)C(O)C(C)/C=C/C=C(/C)C(=O)N1)O4 (centres undefined) | 0.063 (≈ 0.0806 µM) | 32 (≈ 40.9 µM) | 4 (≈ 5.12 µM) | 0.125 (≈ 0.16 µM) | 0.063 (≈ 0.0806 µM) | 0.032 (≈ 0.0409 µM) | 0.063 (≈ 0.0806 µM) | 16 (≈ 20.5 µM) | 0.125 (≈ 0.16 µM) | 8 (≈ 10.2 µM) | 0.125 (≈ 0.16 µM) | 1 (≈ 1.28 µM) | 32 (≈ 40.9 µM) | 64 (≈ 81.8 µM) | 8 (≈ 10.2 µM) | > 4 | 0.063 (≈ 0.0806 µM)
COC1/C=C/OC2(C)Oc3c(C)c(O)c4c(O)c(c5sc(N6CCN(C)CC6)nc5c4c3C2=O)NC(=O)/C(C)=C\C=C\C(C)C(O)C(C)C(O)C(C)C(OC(C)=O)C1C (centres undefined) | 0.004 (≈ 0.00478 µM) | 16 (≈ 19.1 µM) | 8 (≈ 9.56 µM) | 16 (≈ 19.1 µM) | 0.032 (≈ 0.0382 µM) | 0.063 (≈ 0.0753 µM) | 0.125 (≈ 0.149 µM) | 2 (≈ 2.39 µM) | 0.5 (≈ 0.597 µM) | 32 (≈ 38.2 µM) | 2 (≈ 2.39 µM) | 0.032 (≈ 0.0382 µM) | 64 (≈ 76.5 µM) | 64 (≈ 76.5 µM) | 16 (≈ 19.1 µM) | – | –
COC1/C=C/OC2(C)Oc3c(C)c(O)c4c(O)c(c5scnc5c4c3C2=O)NC(=O)/C(C)=C\C=C\C(C)C(O)C(C)C(O)C(C)C(O)C1C (centres undefined) | 0.032 (≈ 0.0459 µM) | 16 (≈ 23 µM) | 8 (≈ 11.5 µM) | 0.125 (≈ 0.179 µM) | 0.125 (≈ 0.179 µM) | 0.008 (≈ 0.0115 µM) | 0.125 (≈ 0.179 µM) | 16 (≈ 23 µM) | 0.125 (≈ 0.179 µM) | 4 (≈ 5.74 µM) | 0.5 (≈ 0.718 µM) | 4 (≈ 5.74 µM) | – | – | – | – | –
COC1/C=C/OC2(C)Oc3c(C)c(O)c4c(O)c(c5sc(N6CCN(c7ccccc7)CC6)nc5c4c3C2=O)NC(=O)/C(C)=C\C=C\C(C)C(O)C(C)C(O)C(C)C(OC(C)=O)C1C (centres undefined) | 0.008 (≈ 0.0089 µM) | > 128 | 8 (≈ 8.9 µM) | 0.125 (≈ 0.139 µM) | 0.032 (≈ 0.0356 µM) | 0.032 (≈ 0.0356 µM) | 0.004 (≈ 0.00445 µM) | 4 (≈ 4.45 µM) | 0.125 (≈ 0.139 µM) | 16 (≈ 17.8 µM) | 1 (≈ 1.11 µM) | 1 (≈ 1.11 µM) | – | – | – | – | –
COC1/C=C/OC2(C)Oc3c(C)c(O)c4c(O)c(c5sc(N6CCNCC6)nc5c4c3C2=O)NC(=O)/C(C)=C\C=C\C(C)C(O)C(C)C(O)C(C)C(OC(C)=O)C1C (centres undefined) | 0.125 (≈ 0.152 µM) | 16 (≈ 19.4 µM) | 8 (≈ 9.72 µM) | 0.125 (≈ 0.152 µM) | 0.125 (≈ 0.152 µM) | 0.063 (≈ 0.0766 µM) | 0.063 (≈ 0.0766 µM) | 8 (≈ 9.72 µM) | 0.25 (≈ 0.304 µM) | 8 (≈ 9.72 µM) | – | 2 (≈ 2.43 µM) | – | – | – | – | –
COC1/C=C/OC2(C)Oc3c(C)c(O)c4c(O)c(c5sc(N6CCN(c7ccc(Cl)cc7)CC6)nc5c4c3C2=O)NC(=O)/C(C)=C\C=C\C(C)C(O)C(C)C(O)C(C)C(OC(C)=O)C1C (centres undefined) | 0.063 (≈ 0.0675 µM) | > 128 | 128 (≈ 137 µM) | 0.25 (≈ 0.268 µM) | 0.125 (≈ 0.134 µM) | 0.063 (≈ 0.0675 µM) | 0.063 (≈ 0.0675 µM) | 8 (≈ 8.57 µM) | 0.125 (≈ 0.134 µM) | 64 (≈ 68.6 µM) | 1 (≈ 1.07 µM) | 4 (≈ 4.28 µM) | – | – | – | – | –
COC1/C=C/OC2(C)Oc3c(C)c(O)c4c(O)c(c5sc(N6CCN(C(=O)OCc7ccccc7)CC6)nc5c4c3C2=O)NC(=O)/C(C)=C\C=C\C(C)C(O)C(C)C(O)C(C)C(OC(C)=O)C1C (centres undefined) | 0.063 (≈ 0.0658 µM) | > 128 | 32 (≈ 33.4 µM) | 0.125 (≈ 0.131 µM) | 0.125 (≈ 0.131 µM) | 0.032 (≈ 0.0334 µM) | 0.063 (≈ 0.0658 µM) | > 128 | 0.125 (≈ 0.131 µM) | 64 (≈ 66.9 µM) | 0.5 (≈ 0.522 µM) | 2 (≈ 2.09 µM) | – | – | – | – | –
COC1/C=C/OC2(C)Oc3c(C)c(O)c4c(O)c(c5sc(N6CCN(Cc7ccccc7)CC6)nc5c4c3C2=O)NC(=O)/C(C)=C\C=C\C(C)C(O)C(C)C(O)C(C)C(OC(C)=O)C1C (centres undefined) | 0.008 (≈ 0.00876 µM) | 64 (≈ 70.1 µM) | 16 (≈ 17.5 µM) | 0.125 (≈ 0.137 µM) | 0.063 (≈ 0.069 µM) | 0.063 (≈ 0.069 µM) | 0.063 (≈ 0.069 µM) | 32 (≈ 35 µM) | 0.125 (≈ 0.137 µM) | 32 (≈ 35 µM) | 0.125 (≈ 0.137 µM) | 1 (≈ 1.1 µM) | – | – | – | – | –
COC1/C=C/OC2(C)Oc3c(C)c(O)c4c(O)c(c5sc(N6CCCC6)nc5c4c3C2=O)NC(=O)/C(C)=C\C=C\C(C)C(O)C(C)C(O)C(C)C(OC(C)=O)C1C (centres undefined) | 0.004 (≈ 0.00495 µM) | 32 (≈ 39.6 µM) | 8 (≈ 9.9 µM) | 0.5 (≈ 0.619 µM) | 0.008 (≈ 0.0099 µM) | 0.063 (≈ 0.078 µM) | 0.032 (≈ 0.0396 µM) | 16 (≈ 19.8 µM) | 0.125 (≈ 0.155 µM) | 16 (≈ 19.8 µM) | 2 (≈ 2.48 µM) | 2 (≈ 2.48 µM) | – | – | – | – | –

From ChEMBL document CHEMBL1124774, “Synthesis and biological activity of some derivatives of rifamycin P” (1990)
